From ChEMBL document CHEMBL3352209, “Chroman-4-one- and chromone-based sirtuin 2 inhibitors with antiproliferative properties in cancer cells” (J Med Chem, 2014) come the findings set out here.

The target in series [1] is T1, NAD-dependent protein deacetylase sirtuin-2 (Homo sapiens) (UniProt Q8IXJ6).
T1 sequence (whole entry): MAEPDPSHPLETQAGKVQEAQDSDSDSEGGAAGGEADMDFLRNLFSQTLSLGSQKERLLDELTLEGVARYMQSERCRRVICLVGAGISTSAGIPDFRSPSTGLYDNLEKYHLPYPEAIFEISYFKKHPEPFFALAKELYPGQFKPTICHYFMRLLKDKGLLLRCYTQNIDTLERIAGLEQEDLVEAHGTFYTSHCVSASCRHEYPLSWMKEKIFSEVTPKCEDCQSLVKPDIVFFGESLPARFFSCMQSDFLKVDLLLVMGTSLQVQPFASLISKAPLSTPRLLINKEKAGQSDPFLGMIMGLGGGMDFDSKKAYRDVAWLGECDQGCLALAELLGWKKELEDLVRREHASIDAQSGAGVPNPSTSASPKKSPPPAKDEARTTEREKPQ
In words: Inhibition of recombinant GST-tagged sirtuin-2 (unknown origin) using KI179 as substrate at 200 uM after 1 hr by fluorescence assay. In outline: (§1)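 Recombinant GST-SIRT2 with Fluor de Lys KI179 acetyl-peptide at 0.7 Km (Km 198 μM) and NAD+ at 0.9 Km in HDAC buffer with 1 mg/mL BSA. Compound in DMSO (5% v/v) preincubated 5 min at room temperature, enzyme added, 1 h at 37 °C; developer plus 2 mM nicotinamide 45 min at 37 °C; fluorescence ex 370/em 460 nm. Single-point inhibition at 200 μM, n = 3; IC50 with 95% CI where inhibition >80%.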

Series [2] deals with T2, NAD-dependent protein deacetylase sirtuin-2 (Homo sapiens, UniProt Q8IXJ6).
T2 sequence (Q8IXJ6 whole entry): T1 sequence (whole entry)
In words: Inhibition of recombinant GST-tagged sirtuin-2 (unknown origin) using KI179 as substrate after 1 hr by fluorescence assay. In outline: as §1

Series [3] concerns A549. In words: Antiproliferative activity against human A549 cells at 1 to 100 uM after 48 hrs by sulforhodamine B assay. Type of series: functional, cell-based. In outline: (§2)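 A549 and MCF-7 cells (DMEM, 10% FCS, penicillin/streptomycin, 37 °C, 5% CO2) seeded 3000 cells/well 24 h before dosing; 0–100 μM compound or 0.5% DMSO vehicle for 48 h (A549) or 72 h (MCF-7). Growth read by sulforhodamine B staining; mean ± SEM of two to three independent experiments; ANOVA with Tukey test.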

In series [4] the test system is MCF7. As to the kind of experiment: Antiproliferative activity against human MCF7 cells at 1 to 100 uM after 72 hrs by sulforhodamine B assay. Type of series: functional, cell-based. The procedure, abridged: as §2
Series [5] relates to A549. In words: Antiproliferative activity against human A549 cells at 10 uM after 48 hrs by sulforhodamine B assay. Type of series: functional, cell-based.
Series [6] concerns A549. In words: Antiproliferative activity against human A549 cells at >=50 uM after 48 hrs by sulforhodamine B assay. The class given is functional, cell-based.
Series [7] concerns MCF7. In words: Antiproliferative activity against human MCF7 cells at >=50 uM after 48 hrs by sulforhodamine B assay. Type of series: functional, cell-based.
Series [8] relates to MCF7. In words: Cytotoxicity against human MCF7 cells at 100 uM after 18 hrs. Type of series: cell-based. Particulars: mcf7, 18 h.
Series [9] relates to A549. As to the kind of experiment: Cell cycle arrest in human A549 cells assessed as accumulation at G1/G0 phase at 50 uM after 18 hrs by propidium iodide staining-based flow cytometry. The class given is functional. The procedure, abridged:
(§3)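 A549 or MCF-7 cells seeded 0.6 × 10⁶/well 6 h before exposure to compound or 0.5% DMSO vehicle for 18 h. DNA content measured by propidium iodide staining and flow cytometry, giving percent of cells in G1/G0, S and G2/M; mean ± SEM of two to four independent experiments; one-way ANOVA with Tukey test.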

Series [10] deals with MCF7. In words: Cell cycle arrest in human MCF7 cells assessed as accumulation at G1/G0 phase at 50 uM after 18 hrs by propidium iodide staining-based flow cytometry. Type of series: functional. In outline:
as §3

For series [11], the system named is A549. As to the kind of experiment: Induction of apoptosis in human A549 cells at 50 uM after 18 hrs by propidium iodide staining-based flow cytometry. The class given is functional, cell-based.
Series [12] relates to MCF7. As to the kind of experiment: Induction of apoptosis in human MCF7 cells at 50 uM after 18 hrs by propidium iodide staining-based flow cytometry. The class given is functional, cell-based.
Series [13] deals with T1, NAD-dependent protein deacetylase sirtuin-2 (Homo sapiens). As to the kind of experiment: Inhibition of SIRT2 in human MCF7 cells assessed as alpha-tubulin acetylation after 6 to 18 hrs by Western blotting analysis. Type of series: cell-based. The procedure, abridged: (§4)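 MCF-7 cells seeded 10⁵/well, dosed 24 h later with compound plus 40 nM Trichostatin A, or 0.5% DMSO, for 6 or 18 h. Lysates separated by SDS-PAGE and blotted with acetylated α-tubulin and total α-tubulin mouse monoclonals, HRP anti-mouse and ECL detection; mean ± SEM of three independent experiments.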

The target is the same in series [14]. Particulars: MCF7, 25 to 100 uM.
In series [15] the test system is MCF7. In words: Antiproliferative activity against human MCF7 cells at 10 uM after 72 hrs by sulforhodamine B assay.
Series [16] concerns the target T1, NAD-dependent protein deacetylase sirtuin-2 (Homo sapiens). In words: Inhibition of sirtuin-2 (unknown origin) by SIRTainty assay in presence of NAD+. Particulars: concentration not given here. In outline: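 SIRT2 run in the SIRTainty kit, which uses nicotinamidase to detect nicotinamide released from NAD+, with and without NAD+. Fluorescence ex 405/em 460 nm, given as percent inhibition of the NAD+-dependent signal.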

The target is the same in series [17]. In words: Inhibition of SIRT2 in human MCF7 cells assessed as alpha-tubulin acetylation at 50 to 100 uM after 18 hrs by Western blotting analysis. The class given is cell-based. The procedure, abridged:
as §4

Series [18] relates to MCF7. In words: Cell cycle arrest in human MCF7 cells assessed as accumulation at G1/G0 phase at 100 uM after 18 hrs by propidium iodide staining-based flow cytometry. Type of series: functional. The procedure, abridged:
as §3

Series [19] relates to A549. In words: Cell cycle arrest in human A549 cells assessed as accumulation at G1/G0 phase at 100 uM after 18 hrs by propidium iodide staining-based flow cytometry. Type of series: functional. In outline: as §3
The subject of series [20] is A549. As to the kind of experiment: Cell cycle arrest in human A549 cells assessed as reduction in G2 phase at 100 uM after 18 hrs by propidium iodide staining-based flow cytometry. Type of series: functional. The procedure, abridged:
as §3

In series [21] the test system is A549. As to the kind of experiment: Induction of apoptosis in human A549 cells at 100 uM after 18 hrs by propidium iodide staining-based flow cytometry. Type of series: functional, cell-based.
Series [22] relates to MCF7. As to the kind of experiment: Induction of apoptosis in human MCF7 cells at 100 uM after 18 hrs by propidium iodide staining-based flow cytometry. Type of series: functional, cell-based.

The source made the active and inactive calls. The calls are words filed in the database; no cut-off is given here.

As to `COCCOCC1CC(=O)c2cc(Cl)cc(Br)c2O1` (stereo unspecified), in series [1], the inhibition came to 33%.

Consider `COC(=O)CCC1CC(=O)c2cc(Cl)cc(Br)c2O1` (stereo unspecified), for which the inhibition in series [1] came out at 80%. In series [2], the IC50 came to 9.6 µM.

`N/C=C1\C(=O)c2cc(Cl)cc(Br)c2OC1CCc1ccccc1` (stereo unspecified): the inhibition in [1] stood at 76%.

As for `O=C1CC(CCc2cccnc2)Oc2c(Br)cc(Cl)cc21` (stereo unspecified), the inhibition in series [1] was 86%; in series [13] it was “Dose-dependent effect”. The IC50 in [2] amounted to 3.7 µM. The “growth inhibition (GI)” value with A549 [3], in the series on MCF7 [4], in the series with A549 [5], in the series with A549 [6], in the series with MCF7 [7] and with MCF7 [15] was “Active” each time. In the series with MCF7 [8], the Activity result was “Toxic”. Besides, the outcome in the series on A549 [9] and in the series with MCF7 [10] was Active. Moreover, the outcome in the series on A549 [11] and with MCF7 [12] was inactive. Further, the inhibition entry in [14] is “Active”.

`O=C(O)CCCC1CC(=O)c2cc(Cl)cc(Br)c2O1` (stereo unspecified): the inhibition in series [1] was 7.6%.

For the molecule `O=C1CC(CCc2ccc3ncccc3c2)Oc2c(Br)cc(Cl)cc21` (stereo unspecified), the inhibition in [1] stood at 56%.

For `O=C1CC(CCc2ccncc2)Oc2c(Br)cc(Cl)cc21` (stereo unspecified), the inhibition in series [1] turned out to be 73%.

On to `CC(C)NC(=O)CCCC1CC(=O)c2cc(Cl)cc(Br)c2O1` (stereo unspecified), for which, in [1], the inhibition worked out at 23%.

As to `O=C1CC(CCCN2CCOCC2)Oc2c(Br)cc(Cl)cc21` (stereo unspecified), the inhibition in series [16] came out at 17%.

As for `O=C1CC(CCCCO)Oc2c(Br)cc(Cl)cc21` (stereo unspecified), the inhibition in series [1] turned out to be 52%.

Regarding `O=C1CC(CCCCCO)Oc2c(Br)cc(Cl)cc21` (stereo unspecified), the inhibition in series [1] was 67%.

For `CNC(=O)CCCC1CC(=O)c2cc(Cl)cc(Br)c2O1` (stereo unspecified), the inhibition in series [1] amounted to 39%.

For the molecule `CNC(=O)CCC1CC(=O)c2cc(Cl)cc(Br)c2O1` (stereo unspecified), the inhibition in series [1] turned out to be 0.2%.

Regarding `CN(C)C(=O)CCCC1CC(=O)c2cc(Cl)cc(Br)c2O1` (stereo unspecified), in series [1], the inhibition amounted to 53%.

On to `Nc1c(CCc2ccccc2)oc2c(Br)cc(Cl)cc2c1=O`, for which the inhibition in series [1] was determined as 79%.

With `O=C1CC(CCCO)Oc2c(Br)cc(Cl)cc21` (stereo unspecified), the inhibition in series [1] is 18%.

For the molecule `CC(=O)Nc1c(CCc2ccccc2)oc2c(Br)cc(Cl)cc2c1=O`, the inhibition in series [1] is 81%. Moreover, the IC50 in series [2] amounted to 28.7 µM.

For the molecule `CCCCCC1CC(=O)c2cc(Br)ccc2O1` (stereo unspecified), the inhibition in series [1] stood at 69%.

Regarding `N#Cc1c(CCc2ccccc2)oc2c(Br)cc(Cl)cc2c1=O`, in series [1], the inhibition turned out to be 50%.

As for `Cc1noc(CCCC2CC(=O)c3cc(Cl)cc(Br)c3O2)n1` (stereo unspecified), the inhibition in [1] worked out at 49%.

As for `CCCCCC1CC(=O)c2cc(Br)cc(Cl)c2O1` (stereo unspecified), the inhibition in series [1] was found to be 96%. The half-inhibitory concentration (IC50) in series [2] worked out at 1.8 µM.

With `O=C1CC(CCc2ccccn2)Oc2c(Br)cc(Cl)cc21` (stereo unspecified), the inhibition in series [1] amounted to 74%.

In the case of `COC(=O)CCCC1CC(=O)c2cc(Cl)cc(Br)c2O1` (stereo unspecified), in [1], the inhibition stood at 90%. Besides, in series [2], the IC50 is 2 µM.

As for `O=C1CC(CCCN2CCCCC2)Oc2c(Br)cc(Cl)cc21` (stereo unspecified), in series [16], the inhibition worked out at 40%.

For `O=C(CCCC1CC(=O)c2cc(Cl)cc(Br)c2O1)NCc1ccccc1` (stereo unspecified), the inhibition in series [1] is 39%.

Turning to `O=C(O)CCC1CC(=O)c2cc(Cl)cc(Br)c2O1` (stereo unspecified), in [1], the inhibition was 6.8%.

On to `Cc1noc(CCC2CC(=O)c3cc(Cl)cc(Br)c3O2)n1` (stereo unspecified), for which the inhibition in [1] was 77%; in [13] it was “Dose-dependent effect”. The IC50 in series [2] was 12.2 µM. Further, the “growth inhibition (GI)” value in the series with A549 [3] and in the series with MCF7 [4] was “Active” each time. The inhibition result in [17] was “Active”. Moreover, the result in the series on MCF7 [18], in the series on A549 [19] and in the series on A549 [20] was Active. The outcome with A549 [21] and in the series with MCF7 [22] was inactive.

Regarding `O=C1CC(CCc2ccc3[nH]c(=O)ccc3c2)Oc2c(Br)cc(Cl)cc21` (stereo unspecified), the inhibition in series [1] came to 59%.
